Measurements taken from the RNAGym collection of RNA variant scans (doi:10.1126/science.aae0568).
This sample holds only a part of the variants without activity.

B1: tRNA (parent)
chain: GUUCCGUUGGCGUAAUGGUAACGCGUCUCCCUCCUAAGGAGAAGACUGCGGGUUCGAGUCCCGUACGGAACG

Variants of: B1
Experiment: yeast fitness relative to wild type (ratio to wild type); higher = fitter; tRNA-Arg(CCU), competitive growth, 37 C, YPD
How it was run: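 A pool of Saccharomyces cerevisiae strains, each with a tRNA-Arg(CCU) gene variant at the native genomic locus, was competed in YPD at 37°C for 24 hours across six parallel replicates. The variants had been chemically synthesised at a 3% per-site mutation rate over 69 sites, and gene amplicons before and after competition were read by 100-nucleotide paired-end sequencing. Darwinian fitness relative to wild type rested on changes in genotype frequencies. Genotypes required ≥ 100 starting reads, and estimates < 0.5 were set to 0.5.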

First: C33U A40U
Second: C33U A40U C66U
The yeast fitness of the first is higher: 0.616 for the first, no more than 0.5 for the second.

Compared with C33U A42C A65G, C33U A42C C46A is lower in yeast fitness: 0.58 for the first, no more than 0.5 for the second.

C33U A42C C55G G68C and C33U A42C C62A cannot be ordered by yeast fitness: no more than 0.5 for the first, no more than 0.5 for the second.

Compared with C33U A42G, C33U A42G U59A is lower in yeast fitness: 0.622 for the first, no more than 0.5 for the second.

Compared with C33U A42G U59G, C33U A42U is higher in yeast fitness: 0.504 for the first, 0.729 for the second.

First: C33U A42U G68A A70G
Second: C33U A43C C46G
The yeast fitness of the first is higher: 0.534 for the first, no more than 0.5 for the second.

Compared with C33U A43C G48A G63C, C33U A43G is higher in yeast fitness: no more than 0.5 for the first, 0.672 for the second.

First: C33U A43G A70U
Second: C33U A43G C62G
The yeast fitness of the first is higher: 0.637 for the first, no more than 0.5 for the second.

Going from C33U A43G U47C to C33U A43G U53C, the yeast fitness falls from 0.563 to no more than 0.5.

Going from C33U A43U G44A C49G G50C C61U C66U to C33U A45C, the yeast fitness rises from no more than 0.5 to 0.703.

Going from C33U A45C A57U U59C to C33U A45C C49U, the yeast fitness rises from no more than 0.5 to 0.652.

C33U A45C U64G and C33U A57C cannot be ordered by yeast fitness: no more than 0.5 for the first, no more than 0.5 for the second.

Compared with C33U A57U, C33U A57U U59C is higher in yeast fitness: 0.546 for the first, 0.601 for the second.

First: C33U A65C C66U
Second: C33U A65G
The yeast fitness of the first is lower: 0.59 for the first, 0.665 for the second.

First: C33U A69U
Second: C33U A70G
The yeast fitness of the first is higher: 0.788 for the first, 0.6 for the second.

Compared with C33U C34A A36G A42U, C33U C34A A36G A42U C49U is lower in yeast fitness: 0.73 for the first, 0.571 for the second.

C33U C34A A43C and C33U C34G A45C C60A cannot be ordered by yeast fitness: no more than 0.5 for the first, no more than 0.5 for the second.

First: C33U C34G C62A
Second: C33U C34G C66U
The yeast fitness of the first is lower: no more than 0.5 for the first, 0.542 for the second.

Going from C33U C34U G50A to C33U C46A, the yeast fitness rises from 0.608 to 0.821.

Compared with C33U C46G C49U, C33U C46U is higher in yeast fitness: 0.632 for the first, 0.708 for the second.

First: C33U C49A
Second: C33U C49A G58C A69U
The yeast fitness of the first is higher: 0.638 for the first, 0.52 for the second.

First: C33U C49A G68C
Second: C33U C49G A65C
The yeast fitness of the first is lower: no more than 0.5 for the first, 0.504 for the second.

Compared with C33U C49U, C33U C49U A69U is lower in yeast fitness: 0.849 for the first, 0.564 for the second.

Compared with C33U C49U G51C, C33U C49U G51C C55U is lower in yeast fitness: 0.512 for the first, no more than 0.5 for the second.

First: C33U C55U C60U
Second: C33U C60G
The yeast fitness of the first is lower: no more than 0.5 for the first, 0.607 for the second.

First: C33U C60U
Second: C33U C61U
The yeast fitness of the first is lower: 0.629 for the first, 0.734 for the second.

Compared with C33U C62U, C33U G38A is higher in yeast fitness: 0.717 for the first, 0.866 for the second.

Compared with C33U G38A C46U U64C, C33U G38A C49U C61A is lower in yeast fitness: 0.536 for the first, no more than 0.5 for the second.

C33U G38A C60G U64C and C33U G38A G41U C46U cannot be ordered by yeast fitness: no more than 0.5 for the first, no more than 0.5 for the second.

C33U G39A A57G and C33U G39A A69C cannot be ordered by yeast fitness: no more than 0.5 for the first, no more than 0.5 for the second.

Going from C33U G39A G63A to C33U G39C A57U, the yeast fitness rises from no more than 0.5 to 0.643.

Going from C33U G41A to C33U G41A C61G, the yeast fitness falls from 0.721 to no more than 0.5.

Compared with C33U G41C, C33U G41C A45C is lower in yeast fitness: 0.708 for the first, 0.621 for the second.

C33U G41C C55A A69C and C33U G41C G68C A69U cannot be ordered by yeast fitness: no more than 0.5 for the first, no more than 0.5 for the second.

Compared with C33U G44A, C33U G44A A65G is lower in yeast fitness: 0.652 for the first, 0.606 for the second.

First: C33U G48A U64G
Second: C33U G48C
The yeast fitness of the first is lower: 0.618 for the first, 0.778 for the second.

Compared with C33U G50A, C33U G50C A57C is lower in yeast fitness: 0.626 for the first, 0.623 for the second.

C33U G50C A70U and C33U G51A A57U cannot be ordered by yeast fitness: no more than 0.5 for the first, no more than 0.5 for the second.

C33U G51C and C33U G52C G56C cannot be ordered by yeast fitness: no more than 0.5 for the first, no more than 0.5 for the second.

First: C33U G56A
Second: C33U G56U A65G
The yeast fitness of the first is higher: 0.682 for the first, no more than 0.5 for the second.

Compared with C33U G58C, C33U G58C C62A C66G is lower in yeast fitness: 0.635 for the first, no more than 0.5 for the second.

Compared with C33U G58U C61A, C33U G63A is higher in yeast fitness: no more than 0.5 for the first, 0.614 for the second.

First: C33U G63C
Second: C33U G67A
The yeast fitness of the first is lower: 0.545 for the first, 0.776 for the second.

First: C33U G67C
Second: C33U G68A
The yeast fitness of the first is higher: 0.839 for the first, 0.679 for the second.

Compared with C33U U35C C61U, C33U U47C is higher in yeast fitness: 0.555 for the first, 0.713 for the second.

Going from C33U U47C A57G to C33U U47C G48A G58A, the yeast fitness rises from no more than 0.5 to 0.506.

Compared with C33U U53A G58C, C33U U53C is higher in yeast fitness: no more than 0.5 for the first, 0.574 for the second.

First: C33U U59A
Second: C33U U59A A70G
The yeast fitness of the first is higher: 0.67 for the first, no more than 0.5 for the second.

Compared with C33U U64A, C33U U64G A70C is lower in yeast fitness: 0.677 for the first, 0.555 for the second.

Compared with C34A, C34A A36C is lower in yeast fitness: 0.71 for the first, 0.511 for the second.

Going from C34A A36C C46A to C34A A36G, the yeast fitness rises from no more than 0.5 to 0.741.

C34A A36G A65C G68C and C34A A36G U47C cannot be ordered by yeast fitness: no more than 0.5 for the first, no more than 0.5 for the second.

First: C34A A36U
Second: C34A A36U C55G C66A
The yeast fitness of the first is higher: 0.518 for the first, no more than 0.5 for the second.

C34A A36U G52A C60A and C34A A37C G63C cannot be ordered by yeast fitness: no more than 0.5 for the first, no more than 0.5 for the second.

Compared with C34A A37G A57U, C34A A37G C61A is lower in yeast fitness: 0.616 for the first, no more than 0.5 for the second.

Compared with C34A A37G G41A, C34A A37U is higher in yeast fitness: no more than 0.5 for the first, 0.741 for the second.

C34A A37U A69C and C34A A37U G52A cannot be ordered by yeast fitness: no more than 0.5 for the first, no more than 0.5 for the second.

Going from C34A A37U G63C to C34A A37U U54C, the yeast fitness rises from no more than 0.5 to 0.542.

C34A A40C A42U A65U G67A and C34A A40G C66U cannot be ordered by yeast fitness: no more than 0.5 for the first, no more than 0.5 for the second.

Going from C34A A40G U47A C66G A69C A70C to C34A A42C, the yeast fitness rises from 0.693 to 0.818.

C34A A42C A45U A65U and C34A A42C C60G cannot be ordered by yeast fitness: no more than 0.5 for the first, no more than 0.5 for the second.

C34A A42C U59A G67C and C34A A42G C46U cannot be ordered by yeast fitness: no more than 0.5 for the first, no more than 0.5 for the second.

First: C34A A42U
Second: C34A A42U A43C
The yeast fitness of the first is lower: 0.618 for the first, 0.629 for the second.

C34A A42U A65C and C34A A42U A69U cannot be ordered by yeast fitness: no more than 0.5 for the first, no more than 0.5 for the second.

C34A A42U G58A C62U G63A and C34A A42U G68C cannot be ordered by yeast fitness: no more than 0.5 for the first, no more than 0.5 for the second.

Going from C34A A43C to C34A A43U, the yeast fitness rises from 0.645 to 0.729.

Compared with C34A A45C G68A, C34A A45U is higher in yeast fitness: 0.614 for the first, 0.698 for the second.

First: C34A A57U
Second: C34A A69C
The yeast fitness of the first is lower: 0.529 for the first, 0.752 for the second.

Compared with C34A A69U, C34A A70U is higher in yeast fitness: 0.858 for the first, 0.924 for the second.

C34A C46G C60A and C34A C46U C61G cannot be ordered by yeast fitness: no more than 0.5 for the first, no more than 0.5 for the second.

C34A C46U U47A and C34A C46U U47A U59G cannot be ordered by yeast fitness: no more than 0.5 for the first, no more than 0.5 for the second.

Compared with C34A C49A C60G A65C, C34A C49A G51C is higher in yeast fitness: no more than 0.5 for the first, 0.591 for the second.

Compared with C34A C49A G63U G67A, C34A C49A U59G is higher in yeast fitness: no more than 0.5 for the first, 0.654 for the second.

Compared with C34A C49G G50A U64A, C34A C49U is higher in yeast fitness: 0.551 for the first, 0.826 for the second.

First: C34A C49U G50C G58A
Second: C34A C49U G51C C61U
The yeast fitness of the first is higher: 0.869 for the first, no more than 0.5 for the second.

First: C34A C49U G58C
Second: C34A C55A
The yeast fitness of the first is lower: no more than 0.5 for the first, 0.566 for the second.

First: C34A C60G
Second: C34A C61G
The yeast fitness of the first is higher: 0.664 for the first, no more than 0.5 for the second.

Compared with C34A C61G G68C, C34A C62G is higher in yeast fitness: 0.538 for the first, 0.675 for the second.

Going from C34A C66A to C34A G38C A43U, the yeast fitness rises from 0.509 to 0.588.

Going from C34A G38C A43U G68A to C34A G39A, the yeast fitness rises from no more than 0.5 to 0.734.

Going from C34A G41A to C34A G41A C46A, the yeast fitness falls from 0.782 to no more than 0.5.

Going from C34A G44A A57U to C34A G44A C46U G68A, the yeast fitness rises from no more than 0.5 to 0.56.

Compared with C34A G44C, C34A G44C A57U C62U is lower in yeast fitness: 0.574 for the first, no more than 0.5 for the second.

In the case of C34A G44C A70U, the yeast fitness is reported as 0.54.
